According to PMC8245385 (Clinical Drug Investigation, 2021):
Like-named read-outs stand apart in the source and are kept apart here.

Tests used:
[1] = Plasma pharmacokinetics in the doravirine/islatravir drug interaction study; assay type: in vivo, human
Method in brief: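 Healthy adults were randomized and blinded. They took oral doravirine 100 mg or placebo QD for 5 days, then islatravir 2.25 mg QD for 14 days, then both for 5 days, with no washout and ≥10 h fasting before dosing on PK days. K2EDTA plasma went to validated LC-MS/MS (islatravir LLOQ 0.10 ng/mL). AUC0–24h used linear-up/log-down; GMRs came from a ln-scale mixed-effects model.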

Safety and tolerability = assay type: in vivo, human; conditions: doravirine 100 mg QD, islatravir 2.25 mg QD, alone or in combination; participants without HIV
Method in brief: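 Safety was assessed throughout the study by adverse-event monitoring, physical examinations, vital signs, electrocardiography and laboratory safety tests. Investigators graded clinical adverse events as mild, moderate or severe in intensity. The analysis set was all participants given at least one dose of active study drug or placebo. Dosing was oral with water at the same time each day.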

[2] = cited from earlier work
[3] = cited from earlier work; remark: listed apart in the source
CYP enzymes = conditions: cited from earlier work
[4] = cited from earlier work; remark: listed apart in the source
[5] = single oral doses, participants without HIV

## Cn1c(Cn2ccc(C(F)(F)F)c(Oc3cc(Cl)cc(C#N)c3)c2=O)n[nH]c1=O [Doravirine]
[1]; doravirine 100 mg QD with vs without islatravir 2.25 mg QD
  Doravirine C24h, GMR (90% CI), (doravirine + islatravir)/doravirine: 1.12 (0.95–1.32)
[1]; human, plasma, oral, 100 mg
  AUC(0-t): 34 µM·h
  Cmax: 2440 nM
  Tmax: 2.5 h
  concentration at 24 h: 773 nM
Safety and tolerability
  Tolerability: generally well tolerated
[2]; 6–1200 mg orally
  Apparent terminal half-life: 12 to 21 h
[2]; QD dosing, 200 mg orally
  Time to attainment of steady state: approximately 5 days
[2]
  Range of median Tmax previously reported: 1 to 4 h
[2]; moderate CYP3A4 inducer
  Reduction of doravirine exposure on coadministration with rifabutin: 50%
[2]; strong CYP3A4 inducer
  Reduction of doravirine exposure on coadministration with rifampin: 88%
[3]; doses of up to 1,200 mg in clinical studies
  Tolerability: generally well tolerated
CYP enzymes; in vitro
  Inhibition or induction of CYP enzymes: not an inhibitor or inducer of CYP enzymes

## C#C[C@]1(CO)O[C@@H](n2cnc3c(N)nc(F)nc32)C[C@@H]1O [Islatravir, 4'-Ethynyl-2-fluoro-2'-deoxyadenosine]
[1]; human, plasma, oral, 2.25 mg
  AUC(0-t): 0.254 µM·h
  Cmax: 63.5 nM
  Tmax: 0.52 h
Safety and tolerability
  Tolerability: generally well tolerated
[4]; oral QD dosing
  Time to steady-state plasma concentrations: ~14 days
[4]; [5]
  Half-life of islatravir: 49 to 61 h
  Time at which peak plasma concentrations were attained: ~ 0.5 h
[3]; treatment-naive people living with HIV-1, oral doses 0.5–30 mg
  Tolerability: generally well tolerated
CYP enzymes
  Metabolism by CYP enzymes: not metabolized by CYP enzymes

## C#C[C@]1(COP(=O)(O)OP(=O)(O)OP(=O)(O)O)O[C@@H](n2cnc3c(N)nc(F)nc32)C[C@@H]1O [islatravir-TP]
[4]; after islatravir administration
  Time at which peak intracellular islatravir-TP concentrations were attained: 6 to 24 h
[4]; dosed daily to steady state
  Apparent terminal half-life of islatravir-TP: exceeded 7 days
[4]; oral QD dosing of islatravir
  Time to steady state of intracellular islatravir-TP: ≤ 28 days
[4]; single oral doses of islatravir
  Intracellular half-life of islatravir-TP: 118 to 171 h
